According to ChEMBL document CHEMBL4229374 (Eur J Med Chem, 2018):
Activity calls are given as the source filed them. No cut-off for these calls is given here.

Legend:
[1] = molecular target: T1, Aldo-keto reductase family 1 member C3 (Homo sapiens, UniProt P42330); experiment: Inhibition of recombinant N-terminal GST-tagged human AKR1C3 expressed in Escherichia coli BL21 (DE) Codon Plus RP cells using S-tetralol as substrate in presence of NADP+ by fluorimetric analysis
T1 sequence (P42330 whole entry): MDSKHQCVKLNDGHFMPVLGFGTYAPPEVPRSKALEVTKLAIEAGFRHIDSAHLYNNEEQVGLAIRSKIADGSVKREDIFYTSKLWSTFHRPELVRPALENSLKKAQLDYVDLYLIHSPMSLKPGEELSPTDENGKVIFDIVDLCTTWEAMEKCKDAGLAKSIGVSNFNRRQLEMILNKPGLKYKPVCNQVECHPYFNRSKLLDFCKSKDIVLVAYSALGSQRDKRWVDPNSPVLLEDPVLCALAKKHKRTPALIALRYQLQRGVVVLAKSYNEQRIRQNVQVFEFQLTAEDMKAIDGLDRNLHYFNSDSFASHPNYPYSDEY

[2] = molecular target: Prostaglandin G/H synthase 2 (Homo sapiens) (UniProt P35354); experiment: Inhibition of human COX2 assessed as reduction in PGF2alpha production at 100 uM by ELISA; conditions: human COX2 enzyme
Sequence of Prostaglandin G/H synthase 2 (Homo sapiens) (P35354 whole entry, looked up): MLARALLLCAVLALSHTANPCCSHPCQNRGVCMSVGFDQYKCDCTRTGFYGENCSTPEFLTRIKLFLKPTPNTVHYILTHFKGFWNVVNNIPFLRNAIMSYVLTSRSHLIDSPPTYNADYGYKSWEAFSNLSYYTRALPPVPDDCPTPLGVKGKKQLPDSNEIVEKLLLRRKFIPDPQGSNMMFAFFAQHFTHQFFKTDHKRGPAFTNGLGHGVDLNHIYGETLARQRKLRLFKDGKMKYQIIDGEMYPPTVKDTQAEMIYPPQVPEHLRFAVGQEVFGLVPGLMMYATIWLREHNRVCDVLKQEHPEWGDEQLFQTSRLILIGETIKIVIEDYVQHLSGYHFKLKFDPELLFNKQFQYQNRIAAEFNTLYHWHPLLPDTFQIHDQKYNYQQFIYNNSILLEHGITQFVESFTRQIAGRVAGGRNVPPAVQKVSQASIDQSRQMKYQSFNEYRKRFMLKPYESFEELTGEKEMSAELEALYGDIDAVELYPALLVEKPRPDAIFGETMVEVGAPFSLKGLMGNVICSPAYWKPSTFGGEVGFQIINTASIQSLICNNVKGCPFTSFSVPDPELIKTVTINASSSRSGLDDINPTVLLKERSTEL

[3] = test system: CWR22R; experiment: Antiproliferative activity against human 22Rv1 cells after 72 hrs by sulforhodamine B colorimetric assay; format: functional, cell-based; conditions: 22Rv1, 72 h
[4] = molecular target: T2, COX1 (prostaglandin G/H synthase 1) (Ovis aries, UniProt P05979); experiment: Inhibition of ovine COX1 assessed as reduction in PGF2alpha production at 100 uM by ELISA; conditions: sheep, ovine COX1 enzyme
T2 sequence (P05979 whole entry): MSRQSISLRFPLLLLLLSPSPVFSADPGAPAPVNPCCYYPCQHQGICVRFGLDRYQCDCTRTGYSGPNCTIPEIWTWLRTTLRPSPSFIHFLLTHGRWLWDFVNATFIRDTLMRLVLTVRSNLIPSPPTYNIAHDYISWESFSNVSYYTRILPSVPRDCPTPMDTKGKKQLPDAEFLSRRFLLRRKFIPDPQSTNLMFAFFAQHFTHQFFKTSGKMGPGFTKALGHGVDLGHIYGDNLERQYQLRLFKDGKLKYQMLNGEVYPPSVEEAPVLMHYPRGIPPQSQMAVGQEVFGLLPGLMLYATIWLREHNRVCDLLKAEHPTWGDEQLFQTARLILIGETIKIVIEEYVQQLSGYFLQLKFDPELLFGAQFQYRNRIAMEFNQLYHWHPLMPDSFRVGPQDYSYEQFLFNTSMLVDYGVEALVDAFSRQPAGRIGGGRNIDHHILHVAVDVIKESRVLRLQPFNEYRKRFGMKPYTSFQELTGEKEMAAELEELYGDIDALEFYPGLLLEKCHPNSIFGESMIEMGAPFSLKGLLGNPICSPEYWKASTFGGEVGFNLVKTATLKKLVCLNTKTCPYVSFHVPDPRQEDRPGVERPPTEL
Method in brief: (§1)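 Ovine COX1 or human COX2 reaction in a commercial inhibitor screening kit. PGH2 formed is reduced with SnCl2 to PGF2α, which is quantified by enzyme immunoassay (absorbance). Single-point inhibition at 100 µM given as % ± SE. IC50 by linear regression. Mean ± SE of at least three experiments.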

[5] = molecular target: T3, Prostaglandin G/H synthase 1 (Ovis aries, UniProt P05979); experiment: Inhibition of ovine COX1 assessed as reduction in PGF2alpha production by ELISA; method in brief: as §1
T3 sequence (P05979 whole entry): T2 sequence (P05979 whole entry)

[6] = molecular target: T4, Aldo-keto reductase family 1 member C2 (Homo sapiens, UniProt P52895); experiment: Inhibition of recombinant N-terminal GST-tagged human AKR1C2 expressed in Escherichia coli BL21 (DE) Codon Plus RP cells using S-tetralol as substrate in presence of NADP+ by fluorimetric analysis
T4 sequence (P52895 whole entry): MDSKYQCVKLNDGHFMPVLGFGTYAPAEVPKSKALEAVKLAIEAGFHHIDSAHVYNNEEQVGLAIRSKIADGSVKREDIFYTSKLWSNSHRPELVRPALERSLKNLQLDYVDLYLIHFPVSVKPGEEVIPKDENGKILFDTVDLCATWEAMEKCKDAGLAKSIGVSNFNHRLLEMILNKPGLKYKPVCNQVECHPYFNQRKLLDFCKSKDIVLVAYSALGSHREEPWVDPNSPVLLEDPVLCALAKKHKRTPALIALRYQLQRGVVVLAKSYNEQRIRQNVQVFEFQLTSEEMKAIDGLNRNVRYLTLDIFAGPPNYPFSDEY
Method in brief: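 GST-tagged AKR1C2 purified on glutathione sepharose with thrombin cleavage. Percent inhibition from initial velocities versus solvent controls. IC50 as means of two experiments, each in triplicate.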

[7] = test system: CWR22R; experiment: Synergistic antiproliferative activity against human 22Rv1 cells assessed as reduction in cell viability at 20 uM after 72 hrs in presence of abiraterone by sulforhodamine B colorimetric proliferation assay; format: functional
[8] = molecular target: T5, Aldo-keto reductase family 1 member C3 (Homo sapiens) (UniProt P42330); experiment: Inhibition of AKR1C3-mediated testosterone production in human 22Rv1 cells preincubated for 1 hr followed by androstenedione addition and measured after 24 hrs by ELISA; format: cell-based
T5 sequence (whole entry): T1 sequence (P42330 whole entry)
Method in brief: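 22RV1 at 30,000 cells/well in RPMI with 10% charcoal-stripped serum, 37 °C, 5% CO2, 24 h. Inhibitor added at 4 concentrations for 1 h, then androstenedione 28 nM; further 24 h. Testosterone in supernatant quantified by ELISA. Means of two separate experiments, each in triplicate.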

[9] = test system: CWR22R; experiment: Synergistic antiproliferative activity against human 22Rv1 cells assessed as reduction in cell viability at 20 uM after 72 hrs in presence of enzalutamide by sulforhodamine B colorimetric proliferation assay; format: functional
[10] = test system: CWR22R; experiment: Reduction in PSA expression level in human 22Rv1 cells by Western blot analysis; format: functional, cell-based
Method in brief: (§2)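 22RV1 treated for 72 h at three concentrations. Viable cells lysed in RIPA buffer with protease inhibitors, protein measured by Bradford, 20 µg run on SDS-PAGE and transferred to nitrocellulose. Probed overnight at 4 °C with goat polyclonal anti-PSA (1:500), β-actin as reference, HRP secondary, ECL detection; Ponceau staining as loading check.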

[11] = test system: CWR22R; experiment: Potency index, ratio of IC50 for flufenamic acid to IC50 for test compound for antiproliferative activity against human 22Rv1 cells after 72 hrs by sulforhodamine B colorimetric assay; format: functional
[12] = test system: CWR22R; experiment: Reduction in PSA expression level in human 22Rv1 cells at 1 to 30 uM by Western blot analysis; format: functional, cell-based; method in brief: as §2
[13] = test system: CWR22R; experiment: Antiproliferative activity against human 22Rv1 cells assessed as inhibition of cell proliferation at 100 uM after 72 hrs by sulforhodamine B colorimetric assay; format: functional; conditions: 22Rv1, 72 h

SMILES | IC50 [1] | inhibition at 100 µM [2] | IC50 [3] | inhibition at 100 µM [4] | IC50 [5] | IC50 [6] | Activity [7] | inhibition [8] | Activity [9] | Activity [10] | Ratio IC50 [11] | Activity [12] | inhibition at 100 µM [13]
Oc1noc2cccc(Nc3cccc(C(F)(F)F)c3)c12 | 0.55 µM | 13% | 64.8 µM | 29% | > 100 µM | 4.38 µM |  |  |  |  |  |  | 
O=C(Nc1cccc(C(F)(F)F)c1)c1c(O)nnn1Cc1ccc(OC(F)(F)F)cc1 | 0.19 µM | 0% | 31.3 µM | 0% | > 100 µM | 54.9 µM | 10 - 25% | Dose-dependent effect | 10 - 25% | Dose-dependent effect | >=4 |  | 
Oc1noc2cccc(Nc3cc(C(F)(F)F)cc(C(F)(F)F)c3)c12 |  | 0% |  | 2.1% | > 100 µM | 119 µM | 10 - 25% |  | 10 - 25% |  |  |  | 
COc1ccc(Cn2nnc(O)c2C(=O)Nc2cccc(C(F)(F)F)c2)cc1 |  |  |  |  |  |  |  |  |  |  |  | inactive | 
Oc1noc2ccc(Nc3cccc(C(F)(F)F)c3)cc12 | 3.48 µM | 0% | 74.8 µM | 29% | > 100 µM | 66.9 µM |  |  |  |  |  |  | 
COc1ccc(Cn2nnc(O)c2C(=O)Nc2cccc(C(F)(F)F)c2)cc1OC | 0.4 µM | 0.87% | 59.2 µM | 0% | > 100 µM | 108 µM |  |  |  | Dose-dependent effect |  |  | 
Oc1noc2cccc(Nc3cccc(S(F)(F)(F)(F)F)c3)c12 | 0.31 µM | 4.3% | 64.9 µM | 0% | > 100 µM | 4.29 µM |  |  |  |  |  |  | 
O=[N+]([O-])c1cccc(Nc2cccc3onc(O)c23)c1 | 1.41 µM | 0.37% | > 100 µM | 0% | > 100 µM | 5.7 µM |  |  |  |  |  |  | 31.1%
